Screening data (PubChem BioAssay)
KCNQ1 pot: human KCNQ1 channel potentiation or activation; 310,000 compounds, 0.35% hits; P51787; CHO-K1 KCNQ1, thallium flux FluxOR fluorescence; hits give high values; B-score at 10 µM;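 active means fluorescence ratio B-score, a plate-corrected score, at least three library SD, with initial intensity B-score within 5 SD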
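Schedule – 37 °C overnight plating, 90-min dark dye load, 20-min compound pretreatment · System – stable KCNQ1 CHO-K1 line · Probe or stimulus – thallium- and potassium-containing depolarizing buffer · Measured by – kinetic FluxOR fluorescence, 10 s baseline plus 110 s post-stimulus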
KCNK9 inh: human KCNK9 channel inhibition. Q9NPC2. HEK293 KCNK9, FluxOR thallium flux fluorescence; hits give low values. B-score at 10 µM. 310,000 compounds, 1.2% hits;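 active means ratio B-score over 3 SD below the library mean, with starting fluorescence within 5 SD of its mean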;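 further: negative B-score means less thallium flux so channel inhibition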
PHOSPHO1 block: blocks human PHOSPHO1 phosphatase activity; inhibition, % at 13.3 µM; Q8TCT1; 290,000 compounds, 1.1% hits; recombinant PHOSPHO1, absorbance phosphatase assay; in the data active means inhibition above about 60%
Target sequence (Q8TCT1 whole entry, looked up): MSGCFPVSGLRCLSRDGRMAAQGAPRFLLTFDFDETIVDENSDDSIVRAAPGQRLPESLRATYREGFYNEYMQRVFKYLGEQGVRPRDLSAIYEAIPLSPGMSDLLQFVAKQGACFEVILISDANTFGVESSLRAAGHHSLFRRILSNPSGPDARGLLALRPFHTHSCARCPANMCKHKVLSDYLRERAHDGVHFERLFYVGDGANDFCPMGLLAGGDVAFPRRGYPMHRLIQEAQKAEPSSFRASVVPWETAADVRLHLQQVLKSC
KCNK3 block: human KCNK3 channel inhibition, primary screen; O14649; CHO-KCNK3 thallium flux, FluxOR fluorescence; hits give low values; B-score at 10 µM; 340,000 compounds, 0.84% hits; AID 602410;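 active means B-score under library mean minus 4 SD, starting fluorescence ratio at most library mean plus 5 SD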;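 further: more negative B-score means stronger inhibition of thallium flux through KCNK3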
KCNQ1 inh: inhibitors of human KCNQ1 potassium channel; AID 2642; CHO-K1 KCNQ1, FluxOR thallium flux fluorescence; hits give high values; B-score at 10 µM; P51787; 310,000 compounds, 1.3% hits;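 active means compounds whose thallium flux B-score, printed positive for inhibition, exceeds three library SD while starting fluorescence stays within three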;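 further: channel opened by potassium depolarization with thallium stimulus after 20 min compound exposure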
hERG rescue: hERG (human) protection from proarrhythmic block. CHO-hERG, FluxOR thallium flux, dofetilide IC70 present. AID 1511. activation (rescue from dofetilide block), less the hit threshold, % at 10 µM. 310,000 compounds, 0.51% hits. Q12809;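 active means activation above the mean of controls blocked by dofetilide plus 5 SD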;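 further: thallium influx through hERG after potassium depolarization seen as dye fluorescence rise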
The depositor's hits bear a star; i = inactive; . = no result shown. A selection: hits, their analogues and other compounds. The true share with any hit is near 4%.

SMILES | KCNQ1 pot | KCNK9 inh | PHOSPHO1 block | KCNK3 block | KCNQ1 inh | hERG rescue
O=C(c1ccccc1)N1CCN(c2ccccc2F)CC1 | i | i | 45 | i | i | -8
Cc1noc(C)c1CSc1nc2sc(C)c(C)c2c(=O)n1-c1ccccc1 | i | i | 6 | i | i | -6
CN(C)c1nc(N/N=C/c2ccccc2O)nc(Nc2ccc(F)cc2)n1 | i | i | -28 | i | i | -13
c1ccc(CCc2nn3c(Cn4nnc5ccccc54)nnc3s2)cc1 | i | i | 37 | i | i | -5
COc1ccc(S(=O)(=O)N2CCCCC2)cc1NC(=O)c1ccco1 | i | i | 38 | i | i | -7
Cc1cccc(-n2cc(-c3ccccc3)c3c(=O)[nH]cnc32)c1 | i | -7.2* | 7 | i | i | -14
Cc1ccc(C2=NNC(C(O)C(O)C(O)CO)S2)cc1 (centres undefined) | i | i | 84* | i | i | -6
CCOC(=O)CSc1n[nH]c(=S)s1 | i | i | 60* | i | i | -8
COc1ccccc1CCNC(=O)Nc1cccc([N+](=O)[O-])c1 | i | i | -23 | i | 6* | -4
NC(=O)c1c(NC(=O)CCCC(=O)O)sc2c1CCCCCC2 | i | i | -1 | i | i | -4
Clc1ccc(CSc2cc3c(nn2)-c2ccccc2CC3)cc1Cl | i | i | 6 | i | i | -10
Cc1cc(C(=O)COc2cc(F)ccc2[N+](=O)[O-])c(C)n1C1CC1 | i | i | 37 | i | i | 34*
CSc1ccc(-c2cccc([N+](=O)[O-])c2)nn1 | i | i | 42 | i | i | -22
COC(=O)C1=C(C(=O)OC)SC(=C2C(=S)C(C)(C)N(C(=O)C(C)C)c3ccccc32)S1 | i | i | 80* | i | i | -7
Cc1ccc(C(C)C)c(OCCN(C)C)c1 | i | i | 17 | i | i | 6.6*
Cc1ccc(C)n1-c1nc(=S)[nH][nH]1 | i | i | 102* | i | i | -12
CCCn1c(O)c(N=NC(=O)c2cccnc2)c2cc(Br)ccc21 | i | i | 25 | i | i | -10
CC(C)(C)c1ccc(OCc2nc(-c3ccccn3)no2)c(Br)c1 | i | -6.8* | -30 | i | i | -8
Cn1cc(/C=C2\SC(=O)NC2=S)c2ccccc21 | i | i | 29 | i | i | 16*
Cc1nnc(C)n1/N=C/c1cc(Br)cc(Br)c1O | 15* | i | -56 | i | i | 12*
N#C/C(=C(/O)COC(=O)c1ccc(C#N)cc1)c1nc2ccccc2s1 | i | i | -15 | i | 6* | -1
CCc1c(O)nc(SCC(=O)Nc2ccc(OC)cc2)n(C2CCCCC2)c1=O | i | i | 39 | i | i | -16
CN(C)c1ccc(NC(=O)Nc2cccc(Cl)c2)cc1 | i | i | 93* | i | i | -12
CCN1CCN(CCNC(=O)c2ccc(/C=C3\Sc4ccccc4N(Cc4ccccc4F)C3=O)cc2)CC1 | i | i | 27 | i | 7* | -31
Cc1ccc(Cl)cc1NC(=S)NCCCSC1CCCCC1 | i | i | -3 | i | 8* | -14
SMILES | KCNQ1 pot | KCNK9 inh | PHOSPHO1 block | KCNK3 block | KCNQ1 inh | hERG rescue
CC1(C)C2CC[C@]3(C)C(CC=C4[C@@H]5C[C@@](C)(CO)[C@@H](O)C[C@]5(C(=O)O)CC[C@]43C)[C@@]2(C)CC[C@@H]1O (some centres undefined) | i | i | . | . | i | -13
C=C(C)CSc1cc(C)c(C#N)c2nc3ccccc3n12 | i | i | -42 | i | 6* | -25
COC(=O)Nc1nnc(-c2ccc(OC)cc2)s1 | i | i | 24 | i | i | -8
COc1ccc(NC(=O)CSc2n[nH]c(N)n2)cc1OC | i | i | 44 | i | i | -5
CCN1C(=S)SC(=O)C1=C1C=C(C)N(Cc2ccco2)C(C)=C1 | i | i | 66* | i | i | -9
Cc1nnc(SCC(=O)c2c(N)n(C)c(=O)n(C)c2=O)[nH]c1=O | i | i | 18 | i | i | -7
c1ccc(-c2cnnc(SCc3cn4cccnc4n3)n2)cc1 | i | i | 76* | i | i | -1
Fc1ccc(/C=N/n2c(-c3cccs3)n[nH]c2=S)cc1 | 10* | i | 71* | i | i | -13
CCOC(=O)C1(Cc2cccc(OC)c2)CCN(Cc2cccn2-c2nccs2)CC1 | i | i | -6 | i | i | -14
O=[N+]([O-])c1cc(C(F)(F)F)ccc1SCC(O)CO (centres undefined) | i | i | 51 | i | i | -9
CCOc1ccccc1NC(=S)NCc1ccccc1 | i | i | 30 | i | i | -3
c1ccc(-c2nn3c(Cn4nnc5ccccc54)nnc3s2)nc1 | i | i | 41 | i | i | -14
CCOC(=O)c1cc(-c2cccc([N+](=O)[O-])c2)on1 | i | i | 2 | i | i | 2
CN(C)C(CNC(=O)c1ccc(-c2ccccc2)cc1)c1ccccc1 (centres undefined) | i | i | 7 | i | 6* | -11
CCSc1nsc(NC(=O)Nc2ccc(F)cc2F)n1 | i | i | 39 | i | 6* | 0
COc1ccc(CNCCC(c2ccc(OC(C)C)cc2)c2ccccc2OC)cc1OC (centres undefined) | i | i | -6 | i | i | -16
CSC(C(=O)c1cc2ccccc2o1)c1ccccc1 (centres undefined) | 15* | i | . | i | i | -6
Cc1c(C(=O)N2CCN(c3ccccc3)CC2)oc2c(F)cccc12 | i | i | 9 | i | i | -15
CCC(NC(=O)NC1CCCCC1)c1ccccc1 (centres undefined) | i | i | 27 | i | i | -5
Oc1oc(-c2ccccc2)nc1/C=N/c1nccs1 | 12* | i | -10 | i | i | 0
COc1ccccc1NC(=O)C(C)OC(=O)CCC1CCCCC1 (centres undefined) | i | i | 38 | -8.9* | i | -16
COc1ccc(-c2nn(-c3ccccc3)cc2/C=C/C(=O)OCC(=O)Nc2ccccc2C#N)cc1 | i | i | 34 | i | i | -1
Cc1[nH]n2c(=O)cc(-c3ccc([N+](=O)[O-])cc3)nc2c1-c1ccccc1 | i | i | . | i | 7* | -8
CC(C)(C)c1ccc(NC(=O)NC2CCCc3ccccc32)cc1 (centres undefined) | i | i | 7 | i | 6* | -5
